Read-outs that look alike come from different tables or passages of the source.
Assays:
[1] = type: in vivo, rat; conditions: pretreated with 3 (10 mg/kg i.v.)
Summary of the method: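 Adult male Sprague-Dawley rats (225–250 g) were pretreated by tail vein with a selective CB1 inverse agonist (10 mg/kg, i.v.) or its vehicle. After 15 min they received the test compound (30 μg/kg, i.v.) and were killed by cervical dislocation at 0.25, 0.5, 1, 2, 4 or 8 h, three rats per time point. Frontal cortex was weighed, homogenised in four volumes MeCN with 0.1% HCO2H, and quantified by LC-MS.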

human CB1 receptors = human CB1 receptors (Homo sapiens, UniProt P21554); assay: CB1 GTPγ35S potency assay; type: biochemical; conditions: ratio of CB2 Kb to CB1 Kb; fold
human CB1 receptors, sequence (P21554 whole entry): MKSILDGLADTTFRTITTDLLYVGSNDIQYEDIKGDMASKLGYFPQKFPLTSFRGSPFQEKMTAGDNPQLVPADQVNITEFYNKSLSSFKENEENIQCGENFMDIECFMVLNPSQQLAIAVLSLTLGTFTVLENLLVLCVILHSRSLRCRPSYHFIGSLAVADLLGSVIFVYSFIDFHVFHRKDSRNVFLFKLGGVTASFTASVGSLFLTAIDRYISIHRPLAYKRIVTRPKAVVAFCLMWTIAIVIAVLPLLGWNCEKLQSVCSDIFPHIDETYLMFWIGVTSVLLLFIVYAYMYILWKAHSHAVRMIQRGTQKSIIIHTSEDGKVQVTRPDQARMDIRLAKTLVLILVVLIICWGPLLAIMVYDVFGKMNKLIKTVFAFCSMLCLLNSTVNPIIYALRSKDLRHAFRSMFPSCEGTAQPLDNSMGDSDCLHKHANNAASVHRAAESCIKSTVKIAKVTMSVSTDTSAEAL

[2] = monkey; within 10-20 min after injection; cited from earlier work

Row | SMILES | Ligand quantifiability in frontal cerebral cortex ([1]; at 4 h after injection) | CB1 versus CB2 selectivity (human CB1 receptors) | Ligand quantifiability in frontal cerebral cortex ([1]; at 2 h after injection) | Brain standardized uptake value [2] [% SUV]
1 | COc1cccc([C@H]2C[C@@H](N[C@H](C)c3ccccc3)C(=O)N2c2ccc(C(F)(F)F)cc2)c1 [Ligand 8, (3R,5R)-5-(3-Methoxy-phenyl)-3-((R)-1-phenyl-ethylamino)-1-(4-trifluoromethyl-phenyl)-pyrrolidin-2-one] | not quantifiable | – | – | –
2 | COc1cccc([C@H]2C[C@@H](N[C@H](C)c3ccc(F)cc3)C(=O)N2c2ccc(C(F)(F)F)cc2)c1 [Ligand 16, (3R,5R)-3-[(R)-1-(4-Fluoro-phenyl)-ethylamino]-5-(3-methoxy-phenyl)-1-(4-trifluoromethyl-phenyl)-pyrrolidin-2-one] | – | 2,160 | – | –
3 | C[C@@H](N[C@@H]1C[C@H](c2cccc(OCF)c2)N(c2ccc(C(F)(F)F)cc2)C1=O)c1ccccc1 [Ligand 20, (3R,5R)-5-(3-Fluoromethoxy-phenyl)-3-((R)-1-phenyl-ethylamino)-1-(4-trifluoromethyl-phenyl)-pyrrolidin-2-one] | not quantifiable | 3,580 | – | –
4 | C[C@@H](N[C@@H]1C[C@H](c2cccc(OCCF)c2)N(c2ccc(C(F)(F)F)cc2)C1=O)c1ccccc1 [Ligand 22, (3R,5R)-5-[3-(2-Fluoro-ethoxy)-phenyl]-3-((R)-1-phenyl-ethylamino)-1-(4-trifluoromethyl-phenyl)-pyrrolidin-2-one] | – | >19,500 | could not be quantified | –
5 | C[C@@H](N[C@@H]1C[C@H](c2cccc(O[11CH3])c2)N(c2ccc(C(F)(F)F)cc2)C1=O)c1ccccc1 [[^11C]8, [methyl-^11C](3R,5R)-5-(3-methoxy-phenyl)-3-((R)-1-phenyl-ethylamino)-1-(4-trifluoromethyl-phenyl)-pyrrolidin-2-one] | – | – | – | ~600

Source: PMC2587418 (Journal of medicinal chemistry, 2008)
